Laboratory results reported in ChEMBL document CHEMBL4602713, “Quantitative Proteomics Reveals Cellular Off-Targets of a DDR1 Inhibitor” (ACS Med Chem Lett, 2020).
Active and inactive are the calls of the source. The rule behind the calls is not given here.

Experiments:
[1] = biological target: T1, Catechol O-methyltransferase (Homo sapiens, UniProt P21964); assay: Binding affinity to COMT in SILAC labeled human H1299 cells incubated for 3 hrs followed by compound washout twice with PBS buffer to remove excess compound and further irradiated with UV-light at 365 nm for 20 mins by LC-MS/MS analysis; assay type: ADME, cell-based; design: dose or concentration left out as unconfirmed; conditions: nci-h1299, 3 h
T1 sequence (P21964 whole entry): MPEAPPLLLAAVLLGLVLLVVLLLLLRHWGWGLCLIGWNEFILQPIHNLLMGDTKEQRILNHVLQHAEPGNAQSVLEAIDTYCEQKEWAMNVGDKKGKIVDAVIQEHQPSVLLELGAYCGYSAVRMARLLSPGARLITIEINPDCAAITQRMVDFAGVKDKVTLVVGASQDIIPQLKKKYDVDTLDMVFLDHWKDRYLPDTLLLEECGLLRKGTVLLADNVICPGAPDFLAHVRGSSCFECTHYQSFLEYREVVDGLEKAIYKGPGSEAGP
Outline: (§1)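 SILAC-labelled H1299 cells were treated with the photoaffinity probe for 2–4 h and then UV-irradiated. Labelled proteomes were clicked to biotin-N3, enriched, digested and analysed by LC-MS/MS. Controls (excess parent inhibitor or DMSO) were run in parallel. Biological triplicates were performed, and hits were filtered by SILAC ratios.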

[2] = biological target: T2, Epithelial discoidin domain-containing receptor 1 (Homo sapiens, UniProt Q08345); assay: Binding affinity to DDR1 in TAMRA-N3 conjugated human […] cell lysate assessed as labeling band formation at 1 to 2 uM incubated for 1 to 3 hrs followed irradiation with UV-light at 365 nm for 20 mins by gel fluorescence scanning analysis
Outline: (§2)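 Live H1299 cells or H1299 lysate were incubated with the photoaffinity probe for 1–3 h, then irradiated at 365 nm for 20 min. Labelled proteins were clicked to TAMRA-N3, separated by SDS-PAGE and detected by in-gel fluorescence scanning.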

[3] = biological target: T3, Cathepsin D (Homo sapiens, UniProt P07339); assay: (§3) Binding affinity to cathepsin D in SILAC labeled human H1299 cells incubated for 3 hrs followed by compound washout twice with PBS buffer to remove excess compound and further irradiated with UV-light at 365 nm for 20 mins by LC-MS/MS analysis; assay type: cell-based; design: dose or concentration left out as unconfirmed; conditions: nci-h1299, 3 h; outline: as §1
[4] = Drug localization in cytoplasm of human H1299 cells conjugated with TAMRA-N3 incubated for 2 to 6 hrs followed by compound washout twice with PBS buffer to remove excess compound and further irradiated with UV-light for 20 mins by Hoechst staining based confocal microscopy; assay type: ADME, subcellular; conditions: nci-h1299
Outline: (§4)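 H1299 cells were incubated with the probe, with or without excess parent inhibitor, then UV cross-linked. Cells were fixed, permeabilised, clicked to TAMRA-N3 and imaged by confocal microscopy with nuclear staining and DIC. Negative control samples were included.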

[5] = biological target: Protein GPR107 (Homo sapiens, UniProt Q5VW38); assay: Binding affinity to GPR107 in SILAC labeled human H1299 cells incubated for 3 hrs followed by compound washout twice with PBS buffer to remove excess compound and further irradiated with UV-light at 365 nm for 20 mins by LC-MS/MS analysis; assay type: ADME, cell-based; design: dose or concentration left out as unconfirmed; conditions: nci-h1299, 3 h; outline: as §1
[6] = biological target: T2, Epithelial discoidin domain-containing receptor 1; assay: Inhibition of human GST-tagged DDR1 (440 to 876 residues) expressed in baculovirus expression system using fluorescein-Poly GAT as substrate incubated for 1 to 2 hrs in presence of ATP by TR-FRET assay
[7] = biological target: T3, Cathepsin D; assay: Binding affinity to cathepsin D in human […] cells assessed as protein labeling at 0.5 to 1 uM pretreated with lysosomal neutralizing agent ammonium chloride for 30 mins followed by compound treatment by pull down based Western blot analysis; assay type: ADME, cell-based
Outline: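 Live H1299 cells were first treated with 10 mM ammonium chloride for 30 min to neutralise lysosomes. Probe labelling followed, with pull-down and Western blot for CTSD.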

[8] = biological target: T3, Cathepsin D; assay: (§5) Binding affinity to cathepsin D in TAMRA-N3 conjugated human […] cells assessed as fluorescence band formation with molecular weight of 30 kDa at 1 to 2 uM incubated for 2 hrs followed by compound washout to remove excess compound and further irradiated with UV-light at 365 nm for 20 mins by pull down assay; assay type: ADME
Outline: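 Live H1299 cells were labelled with the photoaffinity probe and UV cross-linked. Labelled proteins were pulled down and detected by Western blot; CTSD was probed with an anti-CTSD antibody. The heavy chain of mature CTSD runs at ~33 kDa.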

[9] = biological target: T2, Epithelial discoidin domain-containing receptor 1; assay: Binding affinity to DDR1 in TAMRA-N3 conjugated human […] cells assessed as labeling band formation at 1 to 2 uM incubated for 1 to 3 hrs followed irradiation with UV-light at 365 nm for 20 mins by gel fluorescence scanning analysis; outline: as §2
[10] = Drug localization in cellular membrane of human H1299 cells conjugated with TAMRA-N3 incubated for 2 to 6 hrs followed by compound washout twice with PBS buffer to remove excess compound and further irradiated with UV-light for 20 mins by Hoechst staining based confocal microscopy; assay type: ADME, cell membranes; conditions: nci-h1299; outline: as §4
[11] = biological target: T2, Epithelial discoidin domain-containing receptor 1; assay: as §5, with “DDR1” for “cathepsin D”, “110” for “30”
[12] = biological target: T3, Cathepsin D; assay: as §3, with “cells assessed as labeling of heavy chain” for “cells”, “hrs in presence of excess parent compound” for “hrs”; assay type: ADME, cell-based; design: dose or concentration left out as unconfirmed; conditions: nci-h1299, 3 h; outline: as §1
[13] = test system: MDA-MB-231; assay: Antiproliferative activity against human MDA-MB-231 cells overexpressing cathepsin D assessed as growth inhibition
[14] = biological target: T3, Cathepsin D; assay: Binding affinity to cathepsin D in human H1299 cells assessed as increase in thermal stability of heavy chain at 10 uM incubated for 2 hrs followed by compound washout twice with PBS buffer to remove excess compound and further heated at 95 degree C for 10 mins by CETSA; assay type: ADME, cell-based; conditions: nci-h1299, 2 h
Outline: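 For the cellular thermal shift assay, live H1299 cells were treated with compound or DMSO. The thermal stability of the mature CTSD heavy chain was then compared between the two.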

[15] = test system: MCF7; assay: Antiproliferative activity against human MCF7 cells overexpressing cathepsin D assessed as growth inhibition
[16] = test system: SK-BR-3; assay: Antiproliferative activity against human SKBR3 cells overexpressing cathepsin D assessed as growth inhibition
[17] = biological target: T3, Cathepsin D; assay: Inhibition of cathepsin D (unknown origin) at 50 to 200 uM
[18] = Drug distribution in human H1299 cells cytosol incubated for 4 hrs followed cellular conjugation with tetrazine-TAMRA immunofluorescence microscopy; assay type: ADME, subcellular, NCI-H1299
Outline: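 Live H1299 cells were incubated with the TCO-bearing probe for 4 h, fixed, permeabilised and conjugated with tetrazine-TAMRA. After washing with fresh medium, cells were imaged by microscopy alongside anti-DDR1 immunofluorescence staining.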

T2 sequence (Q08345 whole entry, the tested form may be a part): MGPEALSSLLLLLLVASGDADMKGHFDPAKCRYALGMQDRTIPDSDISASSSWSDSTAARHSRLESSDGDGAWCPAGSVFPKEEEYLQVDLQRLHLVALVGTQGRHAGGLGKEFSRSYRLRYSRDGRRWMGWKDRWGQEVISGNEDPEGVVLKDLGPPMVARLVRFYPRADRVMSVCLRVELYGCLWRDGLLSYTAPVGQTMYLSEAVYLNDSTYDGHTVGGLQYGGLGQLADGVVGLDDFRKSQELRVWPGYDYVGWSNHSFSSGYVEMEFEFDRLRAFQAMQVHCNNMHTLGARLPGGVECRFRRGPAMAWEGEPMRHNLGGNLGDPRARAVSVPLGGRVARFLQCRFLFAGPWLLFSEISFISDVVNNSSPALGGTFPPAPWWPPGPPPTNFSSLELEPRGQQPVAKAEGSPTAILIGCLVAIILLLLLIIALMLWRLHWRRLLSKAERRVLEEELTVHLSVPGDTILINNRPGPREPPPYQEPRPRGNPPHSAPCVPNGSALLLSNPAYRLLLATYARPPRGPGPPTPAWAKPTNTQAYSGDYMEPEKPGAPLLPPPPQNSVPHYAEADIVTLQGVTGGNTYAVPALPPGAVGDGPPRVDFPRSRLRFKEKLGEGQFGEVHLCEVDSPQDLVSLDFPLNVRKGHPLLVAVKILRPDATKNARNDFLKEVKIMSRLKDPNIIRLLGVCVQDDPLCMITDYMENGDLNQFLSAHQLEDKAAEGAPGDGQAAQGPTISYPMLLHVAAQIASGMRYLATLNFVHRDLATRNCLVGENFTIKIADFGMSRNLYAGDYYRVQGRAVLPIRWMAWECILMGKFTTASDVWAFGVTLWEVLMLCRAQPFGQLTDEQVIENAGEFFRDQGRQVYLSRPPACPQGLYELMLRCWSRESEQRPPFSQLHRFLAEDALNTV
T3 sequence (P07339 65-162 limits assumed): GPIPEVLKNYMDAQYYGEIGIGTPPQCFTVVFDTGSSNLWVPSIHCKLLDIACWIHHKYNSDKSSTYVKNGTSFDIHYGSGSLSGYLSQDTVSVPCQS
T3 sequence (P07339 169-412 limits assumed): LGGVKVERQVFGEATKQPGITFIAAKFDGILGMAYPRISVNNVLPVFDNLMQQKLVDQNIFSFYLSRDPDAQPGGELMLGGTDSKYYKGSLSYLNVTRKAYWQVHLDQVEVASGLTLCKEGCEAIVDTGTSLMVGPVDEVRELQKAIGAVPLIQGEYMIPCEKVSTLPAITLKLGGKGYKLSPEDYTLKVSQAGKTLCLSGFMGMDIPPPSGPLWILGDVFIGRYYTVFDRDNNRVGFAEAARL
Chain of Protein GPR107 (Q5VW38 whole entry, the tested form may be a part): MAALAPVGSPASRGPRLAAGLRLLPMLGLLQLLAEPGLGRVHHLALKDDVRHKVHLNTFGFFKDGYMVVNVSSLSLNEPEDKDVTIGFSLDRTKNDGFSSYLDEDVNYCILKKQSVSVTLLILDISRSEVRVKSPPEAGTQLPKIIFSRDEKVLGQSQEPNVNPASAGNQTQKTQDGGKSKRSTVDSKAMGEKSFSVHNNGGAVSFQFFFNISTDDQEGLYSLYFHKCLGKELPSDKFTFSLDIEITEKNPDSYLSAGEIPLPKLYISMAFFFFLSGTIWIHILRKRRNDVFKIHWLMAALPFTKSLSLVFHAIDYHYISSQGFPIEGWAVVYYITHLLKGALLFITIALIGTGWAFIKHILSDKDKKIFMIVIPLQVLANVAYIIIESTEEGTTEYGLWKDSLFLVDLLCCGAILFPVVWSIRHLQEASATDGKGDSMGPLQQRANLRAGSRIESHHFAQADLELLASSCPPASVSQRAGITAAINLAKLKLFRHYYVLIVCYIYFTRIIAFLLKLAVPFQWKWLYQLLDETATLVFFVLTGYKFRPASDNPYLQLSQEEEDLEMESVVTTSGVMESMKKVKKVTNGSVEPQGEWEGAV

Row | Activity [1] | Activity [2] | Activity [3] | Drug uptake [4] | Activity [5] | IC50 [6] | Activity [7] | Activity [8] | Activity [9] | Drug uptake [10] | Activity [11] | Activity [12] | IC50 [13] | Activity [14] | IC50 [15] | IC50 [16] | inhibition (INH) [17] | Drug uptake [18] | SMILES
1 | Active | Active | Active | Active | Active | 259 nM | Not Active | Active | Active | Active | Active | Active |  |  |  |  |  |  | C#CCCC1(CC(=O)N2CCN(Cc3cc(NC(=O)c4ccc5c(c4)CN(c4cncnc4)CC5C)cc(C(F)(F)F)c3)CC2)N=N1 (stereo unspecified)
2 |  |  |  |  |  |  |  |  |  |  |  |  | 6990 nM | Active | 3380 nM | 6620 nM | Active |  | CC1CN(c2cncnc2)Cc2cc(C(=O)Nc3cc(CN4CCN(C)CC4)cc(C(F)(F)F)c3)ccc21 (stereo unspecified)
3 |  | Active |  | Active |  | 577 nM |  | Active | Active | Active | Active |  |  |  |  |  |  |  | C#CCCC1(CCN2CCN(Cc3cc(NC(=O)c4ccc5c(c4)CN(c4cncnc4)CC5C)cc(C(F)(F)F)c3)CC2)N=N1 (stereo unspecified)
4 |  |  |  |  |  | 397 nM |  |  |  |  |  |  |  |  |  |  |  | Active | CC1CN(c2cncnc2)Cc2cc(C(=O)Nc3cc(CN4CCN(CCC(=O)NCCCNC(=O)OC5CC/C=C/CCC5)CC4)cc(C(F)(F)F)c3)ccc21 (stereo unspecified)
